Measured values published in ChEMBL document CHEMBL5712085, “Inhibition of SMYD2 Sensitized Cisplatin to Resistant Cells in NSCLC Through Activating p53 Pathway” (2019).
Calls of active or inactive are those of the source. No cut-off for these calls is given here.

Assays:
[1] = tested on: A549; assay: Cytotoxicity against human A549 cells assessed as inhibition of cell growth measured after 48 hrs by MTT assay; assay type: functional, cell-based; settings: Lung
Procedure, shortened: (§1)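 Cells were grown in RPMI-1640 with 10% FBS, seeded at 1 × 10^5 cells/ml, left overnight and treated with a range of concentrations for 48 h. MTT (2.5 mg/ml in PBS) was added for 4 h at 37°C. Plates were centrifuged, the medium removed and the formazan dissolved in DMSO. OD was read at 570 nm.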

[2] = tested on: NCI-H460; assay: Cytotoxicity against human NCI-H460 cells assessed as inhibition of cell growth measured after 48 hrs by MTT assay; assay type: functional, cell-based; settings: Lung; procedure, shortened: as §1
[3] = tested on: Mus musculus; assay: Downregulation of p53K370me protein expression in Balb/c mouse tumor xenografted with CDDP-resistant NCI-H460 cells at 40 mg/kg/day ip by Western blot analysis; assay type: functional, organism-based
Procedure, shortened: (§2)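 Excised tumors came from NCI-H460/CDDP flank xenografts in male BALB/c mice (saline, inhibitor 40 mg/kg daily i.p., CDDP 4.0 mg/kg every 3 days i.p., or the combination; 2 weeks). They were stored at −80°C. Protein extracts were run on 10–15% SDS-PAGE, transferred to PVDF, probed with primary and HRP secondary antibodies, detected by ECL and normalized to β-actin.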

[4] = tested on: NCI-H460; assay: Antitumor activity against human CDDP-resistant NCI-H460 cells xenografted in Balb/c mouse assessed as slight decrease in tumor growth at 40 mg/kg/day i.p; assay type: functional, organism-based; settings: Lung, route ip
Procedure, shortened: (§3)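 Male BALB/c mice aged 7–8 weeks received NCI-H460/CDDP cells (5 × 10^6 in 100 μl PBS) subcutaneously into the right flank. At a mean tumor volume of 100 mm3, mice were randomized (n = 6 per group) to saline, inhibitor 40 mg/kg once daily i.p., CDDP 4.0 mg/kg every 3 days i.p., or the combination. Tumor growth was followed for 2 weeks.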

[5] = tested on: NCI-H460; assay: Antitumor activity against human CDDP-resistant NCI-H460 cells xenografted in Balb/c mouse assessed as inhibition of tumor growth at 40 mg/kg/day i.p in presence of cisplatin; assay type: functional, organism-based; settings: Lung, route ip; procedure, shortened: as §3
[6] = tested on: Mus musculus; assay: Downregulation of p53K370me protein expression in Balb/c mouse tumor xenografted with CDDP-resistant NCI-H460 cells at 40 mg/kg/day ip by Western blot analysis in presence of cisplatin; assay type: functional, organism-based; procedure, shortened: as §2
[7] = tested on: A549; assay: Potentiation of Taxol-induced cytotoxicity in human A549 cells assessed as cell viability at 2 uM measured after 48 hrs by MTT assay; assay type: functional, cell-based; settings: Lung
[8] = tested on: NCI-H460; assay: Potentiation of VCR-induced cytotoxicity in human NCI-H460 cells assessed as cell viability at 2 uM measured after 48 hrs by MTT assay; assay type: functional, cell-based; settings: Lung
[9] = tested on: NCI-H460; assay: Induction of apoptosis in human NCI-H460 cells assessed as viable cells at 10 uM after 48 hrs by annexin-V/PI staining based flow cytometry (reference value: 98.42%); assay type: functional; settings: NCI-H460, Lung, read-out: Activity
[10] = tested on: NCI-H460; assay: Potentiation of CDDP-induced apoptosis in human CDDP-resistant NCI-H460 cells assessed as viable cells at 2 uM measured after 48 hrs by annexin-V/PI staining based flow cytometry; assay type: functional; settings: NCI-H460, Lung, read-out: Activity
[11] = tested on: NCI-H460; assay: Induction of apoptosis in human NCI-H460 cells assessed as necrotic cells at 10 uM after 48 hrs by annexin-V/PI staining based flow cytometry (reference value: 1.53%); assay type: functional, Lung
[12] = tested on: NCI-H460; assay: Induction of apoptosis in human NCI-H460 cells assessed as late apoptotic cells at 10 uM after 48 hrs by annexin-V/PI staining based flow cytometry (reference value: 0.02%); assay type: functional, Lung
[13] = tested on: NCI-H460; assay: Potentiation of CDDP-induced apoptosis in human CDDP-resistant NCI-H460 cells assessed as early apoptotic cells at 2 uM measured after 48 hrs by annexin-V/PI staining based flow cytometry; assay type: functional, Lung
[14] = tested on: NCI-H460; assay: Induction of apoptosis in human CDDP-resistant NCI-H460 cells assessed as early apoptotic cells at 10 uM after 48 hrs by annexin-V/PI staining based flow cytometry (reference value: 0.03%); assay type: functional, Lung
[15] = tested on: NCI-H460; assay: Potentiation of CDDP-induced apoptosis in human NCI-H460 cells assessed as viable cells at 2 uM measured after 48 hrs by annexin-V/PI staining based flow cytometry; assay type: functional; settings: NCI-H460, Lung, read-out: Activity
[16] = tested on: NCI-H460; assay: Potentiation of CDDP-induced apoptosis in human CDDP-resistant NCI-H460 cells assessed as necrotic cells at 2 uM measured after 48 hrs by annexin-V/PI staining based flow cytometry; assay type: functional, Lung
[17] = tested on: NCI-H460; assay: Potentiation of Taxol-induced cytotoxicity in human NCI-H460 cells assessed as cell viability at 2 uM measured after 48 hrs by MTT assay; assay type: functional, cell-based; settings: Lung
[18] = tested on: NCI-H460; assay: Induction of apoptosis in human CDDP-resistant NCI-H460 cells assessed as necrotic cells at 10 uM after 48 hrs by annexin-V/PI staining based flow cytometry (reference value: 0.03%); assay type: functional, Lung
[19] = tested on: NCI-H460; assay: Induction of apoptosis in human CDDP-resistant NCI-H460 cells assessed as viable cells at 10 uM after 48 hrs by annexin-V/PI staining based flow cytometry (reference value: 95.44%); assay type: functional; settings: NCI-H460, Lung, read-out: Activity
[20] = tested on: NCI-H460; assay: Potentiation of CDDP-induced apoptosis in human NCI-H460 cells assessed as late apoptotic cells at 2 uM measured after 48 hrs by annexin-V/PI staining based flow cytometry; assay type: functional, Lung
[21] = tested on: NCI-H460; assay: Induction of apoptosis in human CDDP-resistant NCI-H460 cells assessed as late apoptotic cells at 10 uM after 48 hrs by annexin-V/PI staining based flow cytometry (reference value: 0.03%); assay type: functional, Lung
[22] = tested on: NCI-H460; assay: Potentiation of CDDP-induced apoptosis in human NCI-H460 cells assessed as necrotic cells at 2 uM measured after 48 hrs by annexin-V/PI staining based flow cytometry; assay type: functional, Lung
[23] = tested on: NCI-H460; assay: Potentiation of CDDP-induced apoptosis in human CDDP-resistant NCI-H460 cells assessed as late apoptotic cells at 2 uM measured after 48 hrs by annexin-V/PI staining based flow cytometry; assay type: functional, Lung
[24] = tested on: NCI-H460; assay: Induction of apoptosis in human NCI-H460 cells assessed as early apoptotic cells at 10 uM after 48 hrs by annexin-V/PI staining based flow cytometry (reference value: 0.02%); assay type: functional, Lung
[25] = tested on: NCI-H460; assay: Potentiation of CDDP-induced apoptosis in human NCI-H460 cells assessed as early apoptotic cells at 2 uM measured after 48 hrs by annexin-V/PI staining based flow cytometry; assay type: functional, Lung
[26] = tested on: A549; assay: Potentiation of VCR-induced cytotoxicity in human A549 cells assessed as cell viability at 2 uM measured after 48 hrs by MTT assay; assay type: functional, cell-based; settings: Lung

CC[C@]1(O)C[C@H]2CN(CCc3c([nH]c4ccccc34)[C@@](C(=O)OC)(c3cc4c(cc3OC)N(C=O)[C@H]3[C@@](O)(C(=O)OC)[C@H](OC(C)=O)[C@]5(CC)C=CCN6CC[C@]43[C@@H]65)C2)C1
Activity [1]: Dose-Dependent Effect | Activity [2]: Dose-Dependent Effect

O=C1COc2c(CCNCCN(C(=O)CCNCCc3ccc(Cl)c(Cl)c3)C3CCCCC3)ccc(O)c2N1
inhibition [3]: Active | Activity [4]: Active | Activity [5]: Active | inhibition [6]: Active

CC(=O)O[C@H]1C(=O)[C@@]2(C)[C@H]([C@H](OC(=O)c3ccccc3)[C@]3(O)C[C@H](OC(=O)[C@H](O)[C@@H](NC(=O)c4ccccc4)c4ccccc4)C(C)=C1C3(C)C)[C@]1(OC(C)=O)CO[C@@H]1C[C@@H]2O
Activity [1]: Dose-Dependent Effect | Activity [2]: Dose-Dependent Effect

CCN(C(=O)CO)[C@H]1CN(/C(=N\C#N)Nc2cccc(OC(F)F)c2)N=C1c1ccc(Cl)c(Cl)c1
Activity [7]: inactive | Activity [8]: inactive | viability at 10 µM [9]: 97.6% | viability at 2 µM [10]: 8.94% | Activity [11]: 2.08% | Activity [12]: 0.26% | Activity [13]: 5.21% | Activity [14]: 1.53% | viability at 2 µM [15]: 0.5% | Activity [16]: 19.75% | Activity [17]: inactive | Activity [18]: 4.72% | viability at 10 µM [19]: 85.2% | Activity [20]: 84.74% | Activity [21]: 7.55% | Activity [22]: 0.04% | Activity [23]: 66.1% | Activity [24]: 0.03% | Activity [25]: 14.7% | Activity [26]: inactive

CCC1=C[C@@H]2CN(C1)Cc1c([nH]c3ccccc13)[C@@](C(=O)OC)(c1cc3c(cc1OC)N(C)[C@H]1[C@@](O)(C(=O)OC)[C@H](OC(C)=O)[C@]4(CC)C=CCN5CC[C@]31[C@@H]54)C2
Activity [1]: Dose-Dependent Effect | Activity [2]: Dose-Dependent Effect
